The target in assay [1] is T1, Adenosine receptor A1 (Homo sapiens, UniProt P30542).
T1 sequence (P30542 whole entry): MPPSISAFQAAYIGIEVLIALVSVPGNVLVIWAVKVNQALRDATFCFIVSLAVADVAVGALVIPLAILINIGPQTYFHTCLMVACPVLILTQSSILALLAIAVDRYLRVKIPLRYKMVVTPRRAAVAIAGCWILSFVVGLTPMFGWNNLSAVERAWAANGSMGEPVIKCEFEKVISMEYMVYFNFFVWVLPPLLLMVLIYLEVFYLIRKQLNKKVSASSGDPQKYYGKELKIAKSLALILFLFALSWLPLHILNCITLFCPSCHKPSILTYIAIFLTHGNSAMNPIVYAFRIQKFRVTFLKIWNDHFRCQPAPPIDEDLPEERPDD
Nature of the assay: Displacement of [3H]DPCPX from human Adenosine A1 receptor expressed in CHO cells; range 512-698. In kind it is cell-based. In outline:
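Competition binding on membranes of CHO cells stably expressing human A1 receptor, resuspended in 50 mM Tris HCl pH 7.4. Incubation 120 min at 25 °C with 1 nM [3H]DPCPX, 50 µg protein per assay and at least six to eight test concentrations. CHA defined nonspecific binding. Bound ligand separated on glass-fibre filters and counted; n = 3-6.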
(In a radioligand displacement assay an active substance lowers the binding of a labelled ligand.)

Assay [2] addresses T2, Adenosine receptor A2a (Homo sapiens, UniProt P29274). Nature of the assay: Displacement of [3H]SCH-58261 from human Adenosine A2A receptor expressed in HEK293 cells; range 83-120. In kind it is cell-based.
Assay [3] addresses T3, Adenosine receptor A3 (Homo sapiens, UniProt P0DMS8).
T3 sequence (P0DMS8 whole entry): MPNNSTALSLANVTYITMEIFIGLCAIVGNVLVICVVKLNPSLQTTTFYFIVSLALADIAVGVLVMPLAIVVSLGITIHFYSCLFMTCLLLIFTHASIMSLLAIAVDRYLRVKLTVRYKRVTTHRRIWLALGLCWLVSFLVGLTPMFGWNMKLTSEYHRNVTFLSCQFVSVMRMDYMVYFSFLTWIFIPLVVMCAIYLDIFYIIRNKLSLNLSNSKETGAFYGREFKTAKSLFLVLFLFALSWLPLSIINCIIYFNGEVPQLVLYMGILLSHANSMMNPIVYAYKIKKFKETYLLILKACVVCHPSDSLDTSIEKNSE
Nature of the assay: Inhibition of IB-MECA agonist-mediated cAMP production in CHO cell membranes expressing human Adenosine A3 receptor; range 2.7-6.6. In kind it is functional, cell-based. Put shortly: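 Human A3-CHO membranes (in 50 mM Tris HCl, 10 mM MgCl2, 1 mM EDTA, pH 7.4) were preincubated for 10 min at 37 °C with 5 µM GTP, 0.5 mM Ro 20-1724 and 2.0 IU/mL adenosine deaminase. IB-MECA (100 nM) or antagonist was then added with 1 mM ATP and forskolin for 10 min. The reaction was stopped by 2 min boiling. cAMP was measured by [3H]cAMP competitive protein binding using beef adrenal binding protein, 150 min at 4 °C.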

Assay [4] deals with T3, Adenosine receptor A3. Put plainly: Displacement of [3H]MRE3008-F20 from human Adenosine A3 receptor expressed in HEK cells; range 0.39-0.54. In kind it is cell-based, HEK293.
The target of assay [5] is Adenosine receptors; A2b & A3 (Homo sapiens) (UniProt P29275+P0DMS8). Put plainly: Selectivity ratio (h2B/hA3). In kind it is protein assay.
In assay [6] the target is Adenosine receptors; A1 & A3 (Homo sapiens) (UniProt P30542+P0DMS8). Nature of the assay: Selectivity ratio (hA1/hA3). In kind it is protein assay.
Assay [7] addresses T4, Adenosine receptor A2b (Homo sapiens, UniProt P29275).
T4 sequence (P29275 whole entry): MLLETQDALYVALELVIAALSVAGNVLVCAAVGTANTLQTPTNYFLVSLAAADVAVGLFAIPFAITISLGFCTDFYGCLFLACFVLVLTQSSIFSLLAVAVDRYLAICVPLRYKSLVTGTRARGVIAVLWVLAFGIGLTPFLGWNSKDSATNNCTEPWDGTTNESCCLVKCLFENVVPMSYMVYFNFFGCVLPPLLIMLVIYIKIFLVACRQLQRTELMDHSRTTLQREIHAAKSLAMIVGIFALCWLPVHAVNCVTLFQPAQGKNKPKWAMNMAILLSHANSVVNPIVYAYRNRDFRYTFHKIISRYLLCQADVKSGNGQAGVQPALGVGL
Nature of the assay: Displacement of [3H]DPCPX from human Adenosine A2B receptor expressed in HEK293 cells; range 152-216. In kind it is cell-based. In outline: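 Competition binding on membranes of HEK-293 cells carrying recombinant human A2B receptor. Incubation 60 min at 25 °C in 50 mM Tris HCl pH 7.4 with 10 mM MgCl2, 1 mM EDTA, 0.1 mM benzamidine and 2 IU/mL adenosine deaminase. Radioligand 40 nM [3H]DPCPX, at least six to eight test concentrations. NECA defined nonspecific binding. Bound ligand separated on glass-fibre filters and counted; n = 3-6.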

The target of assay [8] is T1, Adenosine receptor A1. Put plainly: Displacement of [3H]DPCPX from human Adenosine A1 receptor expressed in CHO cells. In kind it is cell-based. In outline:
(§1)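 Human recombinant A1 receptor in CHO cell membranes, resuspended in 50 mM Tris HCl pH 7.4. Displacement run 120 min at 25 °C with 1 nM [3H]DPCPX, 50 µg protein per assay, and at least six to eight test concentrations. Nonspecific binding defined with CHA. Bound and free separated on glass-fiber filters; filter radioactivity counted. n = 3-6.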

The target of assay [9] is T4, Adenosine receptor A2b. Put plainly: Displacement of [3H]DPCPX binding at human Adenosine A2B receptor expressed in HEK293 cells. In kind it is cell-based. Put shortly: (§2)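 Membranes from HEK-293 cells with human recombinant A2B receptor. Incubation 60 min at 25 °C in 50 mM Tris HCl, 10 mM MgCl2, 1 mM EDTA, 0.1 mM benzamidine, pH 7.4, with 2 IU/mL adenosine deaminase and 40 nM [3H]DPCPX. At least six to eight test concentrations. Nonspecific binding defined with NECA. n = 3-6.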

The target of assay [10] is T2, Adenosine receptor A2a. Nature of the assay: Displacement of [3H]SCH-58261 from human Adenosine A2A receptor expressed in HEK293 cells; range 240-388. In kind it is cell-based.
Assay [11] concerns the target T3, Adenosine receptor A3. Put plainly: biochemical.
Assay [12] addresses T4, Adenosine receptor A2b. Put plainly: Displacement of [3H]DPCPX from human Adenosine A2B receptor expressed in HEK293 cells; range 76-98. In kind it is cell-based. In outline:
(§3)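 HEK-293 membranes expressing the human receptor were incubated 60 min at 25 °C. Six to eight test concentrations were used. Nonspecific binding was set with NECA. n = 3-6.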

The target in assay [13] is T1, Adenosine receptor A1. Put plainly: Displacement of [3H]-DPCPX from human Adenosine A1 receptor expressed in CHO cells; range 240-368. In kind it is cell-based.
In assay [14] the target is T3, Adenosine receptor A3. Nature of the assay: Displacement of [3H]MRE3008-F20 from human Adenosine A3 receptor expressed in HEK cells; range 0.37-0.50. In kind it is cell-based, HEK293.
In assay [15] the target is T2, Adenosine receptor A2a. Put plainly: Displacement of [3H]SCH-58261 from human Adenosine A2A receptor expressed in HEK293 cells; range 91-137. In kind it is cell-based.
Assay [16] concerns the target T1, Adenosine receptor A1. Nature of the assay: Displacement of [3H]DPCPX from human Adenosine A1 receptor expressed in CHO cells; range 509-712. In kind it is cell-based. In outline: as §1
Assay [17] addresses T3, Adenosine receptor A3. Put plainly: Displacement of [3H]MRE3008-F20 binding at human Adenosine A3 receptor expressed in HEK cells; range 0.77-0.97. In kind it is cell-based, HEK293.
Assay [18] concerns the target T2, Adenosine receptor A2a. Put plainly: Displacement of [3H]SCH-58261 from human Adenosine A2A receptor expressed in HEK293 cells; range 48-78. In kind it is cell-based.
The target in assay [19] is T4, Adenosine receptor A2b. Nature of the assay: Displacement of [3H]DPCPX from human Adenosine A2B receptor expressed in HEK293 cells; range 211-287. In kind it is cell-based. Put shortly: as §2
Assay [20] has as its target T1, Adenosine receptor A1. Nature of the assay: Displacement of [3H]DPCPX from human Adenosine A1 receptor expressed in CHO cells; range 724-889. In kind it is cell-based. In outline:
as §1

Assay [21] addresses T2, Adenosine receptor A2a. Put plainly: Displacement of [3H]SCH-58261 from human Adenosine A2A receptor expressed in HEK293 cells; range 511-648. In kind it is cell-based.
Assay [22] has as its target T4, Adenosine receptor A2b. Put plainly: Displacement of [3H]DPCPX from human Adenosine A2B receptor expressed in HEK293 cells; range 37-63. In kind it is cell-based. Put shortly:
as §3

In assay [23] the target is T3, Adenosine receptor A3. Nature of the assay: biochemical. This is another data set of the same source.

By pKi is commonly meant the negative decadic logarithm of the Ki, by convention in mol/L. A lower pKi goes with a large Ki. As usually defined, the pIC50 is the negative decadic logarithm of the IC50, by convention in mol/L.

pIC50, pKi: −log10 of the molar value. Bounds are passed on as bounds.

T2 sequence (P29274 whole entry): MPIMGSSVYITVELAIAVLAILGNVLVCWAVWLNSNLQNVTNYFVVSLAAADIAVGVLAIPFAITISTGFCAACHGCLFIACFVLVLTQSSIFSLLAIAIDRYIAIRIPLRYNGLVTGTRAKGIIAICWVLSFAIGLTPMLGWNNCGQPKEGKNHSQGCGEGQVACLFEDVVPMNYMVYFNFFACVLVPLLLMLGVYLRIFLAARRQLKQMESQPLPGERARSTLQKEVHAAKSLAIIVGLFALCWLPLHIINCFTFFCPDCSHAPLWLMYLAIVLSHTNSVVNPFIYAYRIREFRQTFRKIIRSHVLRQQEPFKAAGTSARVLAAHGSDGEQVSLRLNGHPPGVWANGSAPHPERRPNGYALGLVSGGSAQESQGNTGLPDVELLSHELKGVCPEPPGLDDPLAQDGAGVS

Take `Cn1cc2c(nc(NC(=O)Nc3ccc(Br)cc3)n3nc(-c4ccco4)nc23)n1`: the pKi in [1] was 6.22; in assay [2], 7.00; in assay [4], 9.34; in assay [7] it was 6.74. In addition, in [3], the pIC50 was 8.38. Moreover, the values for the Ratio in [5] and in [6] were 393 and 1300, respectively.
Take `CCCn1cc2c(nc(NC(=O)Nc3ccc(S(=O)(=O)O)cc3)n3nc(-c4ccco4)nc23)n1`: the pKi was under 5.00 in assay [8], under 5.00 in [9], 6.52 in [10] and 7.52 in assay [11]. Also, the Ratio in assay [5] and in [6] was over 333 each time.
On to `CCCCn1cc2c(nc(NC(=O)Nc3ccc(Cl)cc3)n3nc(-c4ccco4)nc23)n1`, for which the negative logarithm of the Ki (pKi) in assay [12] is 7.06; in assay [13] it was 6.52; in assay [14] it was 9.37; in assay [15], 6.95. Further, the Ratio was 202 in assay [5] and 698 in assay [6].
Turning to `CCn1cc2c(nc(NC(=O)Nc3ccc(F)cc3)n3nc(-c4ccco4)nc23)n1`, the pKi in assay [16] is 6.22; in assay [17] it was 9.07; in assay [18] it was 7.22; in assay [19], 6.61. For the same compound, the results for the Ratio in assay [5] and in assay [6] were 286 and 700, respectively.
As to `CCn1cc2c(nc(NC(=O)Nc3ccc4c(c3)OCO4)n3nc(-c4ccco4)nc23)n1`, the pKi in [20] is 6.10; in [21] it was 6.24; in [22], 7.32; in assay [23], 9.57. In addition, the figures for the Ratio in assay [5] and in assay [6] were 178 and 2970, respectively.

The record behind these values is ChEMBL document CHEMBL1136016, “Synthesis, biological activity, and molecular modeling investigation of new pyrazolo[4,3-e]-1,2,4-triazolo[1,5-c]pyrimidine derivatives as human A(3) adenosine receptor antagonists” (J Med Chem, 2002).
